According to ChEMBL document CHEMBL1649093, “Phthalazinone pyrazoles as potent, selective, and orally bioavailable inhibitors of Aurora-A kinase” (J Med Chem, 2011):
Converted amounts (≈) assume the structure as drawn. The source made the active and inactive calls. No cut-off for these calls is given here.

Assays:
Aurora kinase B = Aurora kinase B (Homo sapiens, UniProt Q96GD4); experiment: Inhibition of Aurora B by ELISA
In short: (§1)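 ELISA on plates coated with GST fusion carrying histone H3 residues 1-15, blocked with 1 mg/mL I-block. Aurora-A or Aurora-B kinase reacted with compound and 30 μM ATP in kinase buffer with 1 μg/mL I-block; stopped after 40 min with 25 mM EDTA. Phosphorylation read with anti-phospho-histone H3 (Ser10) 6G3 mAb. IC50 from triplicate averages.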

HCT-116 = experiment: Cytotoxicity against human HCT116 cells after 5 days by celltiter-glo assay; type: functional, cell-based; conditions: HCT-116, 120 h
MCF7 [1] = experiment: Cytotoxicity against human MCF7 cells; type: functional, cell-based
COLO 205 = experiment: Cytotoxicity against human COLO205 cells; type: functional, cell-based
[2] = Selectivity for Aurora A over Aurora B
Aurora kinase A = molecular target: T1, Aurora kinase A (Homo sapiens, UniProt O14965); experiment: Inhibition of Aurora A by ELISA; in short: as §1
T1 sequence (O14965 whole entry): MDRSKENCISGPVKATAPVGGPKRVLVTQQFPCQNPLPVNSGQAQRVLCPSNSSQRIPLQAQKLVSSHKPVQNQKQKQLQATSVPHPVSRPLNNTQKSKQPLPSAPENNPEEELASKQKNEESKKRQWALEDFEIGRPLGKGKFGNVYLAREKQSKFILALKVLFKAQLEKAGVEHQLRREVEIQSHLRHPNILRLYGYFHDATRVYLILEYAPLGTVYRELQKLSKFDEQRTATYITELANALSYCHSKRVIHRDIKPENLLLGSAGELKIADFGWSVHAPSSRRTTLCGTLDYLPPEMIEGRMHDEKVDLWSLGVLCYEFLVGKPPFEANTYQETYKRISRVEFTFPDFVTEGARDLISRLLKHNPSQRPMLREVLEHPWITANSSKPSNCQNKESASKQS

hERG (KCNH2) = hERG (KCNH2) (Homo sapiens, UniProt Q12809); experiment: Inhibition of human ERG at 10 uM
[3] = Clearance in mouse microsome measured per mg of protein; type: ADME, Liver; conditions: microsomes
[4] = Aqueous solubility of the compound; type: physicochemical; conditions: buffer
Cytochrome P450 2C9 = Cytochrome P450 2C9 (Homo sapiens, UniProt P11712); experiment: Inhibition of CYP2C9; type: ADME
Cytochrome P450 3A4 = Cytochrome P450 3A4 (Homo sapiens, UniProt P08684); experiment: Inhibition of CYP3A4; type: ADME
Cytochrome P450 2D6 = Cytochrome P450 2D6 (Homo sapiens, UniProt P10635); experiment: Inhibition of CYP2D6; type: ADME
[5] = Clearance in rat hepatocytes measured per 10^6 cells; type: ADME, cell-based, Liver, Hepatocyte
[6] = Clearance in human microsome measured per mg of protein; type: ADME; conditions: microsomes
MCF7 [7] = experiment: Induction of cell cycle arrest in human MCF7 cells assessed as accumulation at G2/M phase at 10 uM after 24 hrs by immunostaining; type: functional, cell-based

Chain of Cytochrome P450 2C9 (P11712 whole entry): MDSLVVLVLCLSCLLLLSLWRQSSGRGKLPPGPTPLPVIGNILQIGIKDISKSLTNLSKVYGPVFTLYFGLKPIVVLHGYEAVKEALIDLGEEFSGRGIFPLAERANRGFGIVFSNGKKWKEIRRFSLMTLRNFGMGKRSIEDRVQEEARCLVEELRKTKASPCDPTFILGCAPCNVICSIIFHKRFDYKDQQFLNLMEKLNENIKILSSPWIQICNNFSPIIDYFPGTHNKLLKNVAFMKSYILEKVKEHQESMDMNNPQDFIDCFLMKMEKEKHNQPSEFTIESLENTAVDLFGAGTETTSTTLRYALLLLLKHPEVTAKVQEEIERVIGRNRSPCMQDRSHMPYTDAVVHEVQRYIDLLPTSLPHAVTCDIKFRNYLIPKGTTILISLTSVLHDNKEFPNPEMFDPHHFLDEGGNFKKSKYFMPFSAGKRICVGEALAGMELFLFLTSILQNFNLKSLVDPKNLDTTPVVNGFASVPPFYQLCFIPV
Chain of Cytochrome P450 2D6 (P10635 whole entry): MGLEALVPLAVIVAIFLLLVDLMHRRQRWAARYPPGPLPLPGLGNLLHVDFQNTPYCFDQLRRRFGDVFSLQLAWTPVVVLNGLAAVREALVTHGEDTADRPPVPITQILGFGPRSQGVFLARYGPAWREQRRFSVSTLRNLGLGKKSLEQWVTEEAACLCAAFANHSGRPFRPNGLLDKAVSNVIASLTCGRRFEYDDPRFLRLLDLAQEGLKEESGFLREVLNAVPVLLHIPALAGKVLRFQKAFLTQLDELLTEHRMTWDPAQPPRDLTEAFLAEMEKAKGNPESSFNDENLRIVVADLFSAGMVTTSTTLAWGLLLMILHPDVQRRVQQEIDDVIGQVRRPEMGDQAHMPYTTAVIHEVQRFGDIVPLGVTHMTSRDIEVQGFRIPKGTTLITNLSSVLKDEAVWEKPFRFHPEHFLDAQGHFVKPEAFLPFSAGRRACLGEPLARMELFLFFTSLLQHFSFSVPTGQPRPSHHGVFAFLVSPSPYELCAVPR
Chain of Cytochrome P450 3A4 (P08684 whole entry): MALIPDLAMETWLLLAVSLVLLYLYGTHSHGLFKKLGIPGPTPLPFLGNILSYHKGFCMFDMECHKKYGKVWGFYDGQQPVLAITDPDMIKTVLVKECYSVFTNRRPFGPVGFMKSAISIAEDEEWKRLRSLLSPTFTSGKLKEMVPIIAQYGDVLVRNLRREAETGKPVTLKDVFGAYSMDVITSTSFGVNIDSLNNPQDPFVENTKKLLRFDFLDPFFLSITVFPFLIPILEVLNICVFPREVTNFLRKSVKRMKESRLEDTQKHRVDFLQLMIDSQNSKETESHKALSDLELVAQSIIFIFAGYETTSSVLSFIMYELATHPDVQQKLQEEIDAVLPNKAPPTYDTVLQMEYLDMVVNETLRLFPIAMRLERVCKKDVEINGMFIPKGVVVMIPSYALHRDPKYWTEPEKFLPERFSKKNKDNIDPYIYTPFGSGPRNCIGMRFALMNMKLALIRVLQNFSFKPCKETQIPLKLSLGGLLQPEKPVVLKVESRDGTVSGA
Chain of Aurora kinase B (Q96GD4 whole entry, the tested form may be a part): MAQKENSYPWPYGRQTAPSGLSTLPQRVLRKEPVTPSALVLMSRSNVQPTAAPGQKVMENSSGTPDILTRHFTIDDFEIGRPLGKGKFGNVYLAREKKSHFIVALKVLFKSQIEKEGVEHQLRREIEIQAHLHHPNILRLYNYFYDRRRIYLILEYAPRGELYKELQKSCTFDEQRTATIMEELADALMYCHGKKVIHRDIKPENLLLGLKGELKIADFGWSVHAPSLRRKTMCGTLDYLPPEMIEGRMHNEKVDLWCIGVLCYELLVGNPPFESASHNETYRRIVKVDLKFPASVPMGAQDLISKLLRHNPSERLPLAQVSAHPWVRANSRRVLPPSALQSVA
Chain of hERG (KCNH2) (Q12809 whole entry): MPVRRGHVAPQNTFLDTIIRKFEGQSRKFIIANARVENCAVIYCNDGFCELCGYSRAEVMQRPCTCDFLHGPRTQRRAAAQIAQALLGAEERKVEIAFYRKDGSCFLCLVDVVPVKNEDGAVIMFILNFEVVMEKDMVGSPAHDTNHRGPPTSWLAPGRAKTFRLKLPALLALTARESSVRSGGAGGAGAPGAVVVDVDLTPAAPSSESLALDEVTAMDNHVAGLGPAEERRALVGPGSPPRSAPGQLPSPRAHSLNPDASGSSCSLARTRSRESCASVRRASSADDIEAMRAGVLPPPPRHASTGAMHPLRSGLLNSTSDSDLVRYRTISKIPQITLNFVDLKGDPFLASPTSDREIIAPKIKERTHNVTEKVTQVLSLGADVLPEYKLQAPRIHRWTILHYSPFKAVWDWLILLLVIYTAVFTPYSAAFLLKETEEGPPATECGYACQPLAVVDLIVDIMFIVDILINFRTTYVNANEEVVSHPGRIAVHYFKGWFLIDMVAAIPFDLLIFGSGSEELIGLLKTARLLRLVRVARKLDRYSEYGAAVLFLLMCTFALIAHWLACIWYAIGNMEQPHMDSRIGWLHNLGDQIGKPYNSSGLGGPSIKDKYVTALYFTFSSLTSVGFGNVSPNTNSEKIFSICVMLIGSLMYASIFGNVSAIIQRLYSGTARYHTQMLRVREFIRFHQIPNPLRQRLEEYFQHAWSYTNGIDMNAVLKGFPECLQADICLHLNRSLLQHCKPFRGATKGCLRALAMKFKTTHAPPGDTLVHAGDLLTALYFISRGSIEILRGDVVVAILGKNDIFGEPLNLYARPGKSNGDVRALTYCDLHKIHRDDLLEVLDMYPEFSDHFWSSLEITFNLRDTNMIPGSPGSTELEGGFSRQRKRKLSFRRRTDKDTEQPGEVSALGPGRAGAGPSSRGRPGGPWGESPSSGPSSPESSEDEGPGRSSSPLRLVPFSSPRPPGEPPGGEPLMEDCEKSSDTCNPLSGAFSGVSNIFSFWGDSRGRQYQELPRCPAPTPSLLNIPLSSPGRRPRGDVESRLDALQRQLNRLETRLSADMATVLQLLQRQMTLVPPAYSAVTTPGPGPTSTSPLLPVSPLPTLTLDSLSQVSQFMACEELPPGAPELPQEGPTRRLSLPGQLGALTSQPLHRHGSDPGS

IC50 (Aurora kinase B) | Selectivity ratio [2] | IC50 (Aurora kinase A) | microsomal CLint [3] | solubility [4] | IC50 (Cytochrome P450 2C9) | IC50 (Cytochrome P450 3A4) | IC50 (Cytochrome P450 2D6) | hepatocyte CLint [5] | microsomal CLint [6] | SMILES | IC50 (HCT-116) | IC50 (MCF7 [1]) | IC50 (COLO 205) | inhibition at 10 µM (hERG (KCNH2)) | Activity (MCF7 [7])
34 µM | – | – | – | – | – | – | – | – | – | CC(=O)Nc1ccc(Cn2nc(Nc3cc[nH]n3)c3ccccc3c2=O)cc1 | > 30 µM | > 30 µM | – | – | –
> 100 µM | > 1000 | 0.023 µM | – | – | – | – | – | – | – | Cc1ccc(-n2nc(Nc3cc(C)[nH]n3)c3ccccc3c2=O)cc1 | 0.24 µM | > 30 µM | 3.6 µM | – | –
12.7 µM | – | 0.017 µM | – | – | – | – | – | – | – | Cc1cc(Nc2nn(Cc3cccnc3)c(=O)c3ccccc23)n[nH]1 | 2.9 µM | 13.4 µM | 4.1 µM | – | –
– | > 1000 | 14 µM | – | – | – | – | – | – | – | O=c1c2ccccc2c(Nc2n[nH]c3ccccc23)nn1-c1ccccc1 | – | – | – | – | –
22 µM | > 1000 | 0.65 µM | – | – | – | – | – | – | – | Cc1cc(Nc2n[nH]c(=O)c3ccccc23)n[nH]1 | – | – | – | – | –
24 µM | – | 0.12 µM | – | – | – | – | – | – | – | Cc1cc(Nc2nn(Cc3csc(C)n3)c(=O)c3ccccc23)n[nH]1 | 4.18 µM | > 30 µM | > 30 µM | – | –
> 100 µM | – | 0.025 µM | – | – | – | – | – | – | – | Cc1cc(Nc2nn(Cc3cc(F)ccc3F)c(=O)c3ccccc23)n[nH]1 | 0.57 µM | > 30 µM | 3.8 µM | – | –
46 µM | – | 0.032 µM | – | – | – | – | – | – | – | COc1ccc(Cn2nc(Nc3cc(C)[nH]n3)c3ccccc3c2=O)cc1 | 1.2 µM | > 30 µM | 4.2 µM | – | –
– | – | – | 15.7 µL/min/mg | 1.2 µg/mL (≈ 3.78 µM) | > 50 µM | > 50 µM | > 50 µM | 2.3 µL/min/1e6 cells | – | Cc1cc(Nc2nn(-c3ccccc3)c(=O)c3ccccc23)n[nH]1 | – | – | – | 20% | –
30 µM | > 1000 | 0.035 µM | – | 7 µg/mL (≈ 24.7 µM) | > 50 µM | > 50 µM | > 50 µM | – | – | Cc1cc(Nc2nn(C(C)C)c(=O)c3ccccc23)n[nH]1 | 0.4 µM | 1.6 µM | 1.7 µM | – | –
67 µM | > 1000 | 0.1 µM | – | – | – | – | – | – | – | COc1cccc(C(=O)Cn2nc(Nc3cc(C)[nH]n3)c3ccccc3c2=O)c1 | 2.7 µM | > 30 µM | > 30 µM | – | –
> 100 µM | – | 0.037 µM | – | – | – | – | – | – | – | Cc1cc(Nc2nn(-c3ccc(F)cc3)c(=O)c3ccccc23)n[nH]1 | 0.8 µM | 1.6 µM | 1.6 µM | – | –
27 µM | – | 0.27 µM | – | – | – | – | – | – | – | Cc1cc(Nc2nn(Cc3ccncc3)c(=O)c3ccccc23)n[nH]1 | 20.2 µM | > 30 µM | 13 µM | – | –
> 100 µM | > 1000 | 0.071 µM | – | – | – | – | – | – | – | Cc1cc(Nc2nn(CC(=O)c3ccccc3)c(=O)c3ccccc23)n[nH]1 | 5.44 µM | > 30 µM | > 30 µM | – | –
15 µM | – | 0.093 µM | – | – | – | – | – | – | – | CC(=O)Nc1ccc(Cn2nc(Nc3cc(C)[nH]n3)c3ccccc3c2=O)cc1 | 4.2 µM | > 30 µM | > 30 µM | – | –
> 50 µM | > 1000 | 0.24 µM | – | – | – | – | – | – | – | Cc1cc(Nc2nn(-c3ccc(C(C)(C)C)cc3)c(=O)c3ccccc23)n[nH]1 | 0.06 µM | 0.78 µM | – | – | –

IC50 (Aurora kinase B) | Selectivity ratio [2] | IC50 (Aurora kinase A) | microsomal CLint [3] | solubility [4] | IC50 (Cytochrome P450 2C9) | IC50 (Cytochrome P450 3A4) | IC50 (Cytochrome P450 2D6) | hepatocyte CLint [5] | microsomal CLint [6] | SMILES | IC50 (HCT-116) | IC50 (MCF7 [1]) | IC50 (COLO 205) | inhibition at 10 µM (hERG (KCNH2)) | Activity (MCF7 [7])
28 µM | > 1000 | 0.036 µM | – | – | – | – | – | – | – | COc1cccc(Cn2nc(Nc3cc(C)[nH]n3)c3ccccc3c2=O)c1 | 0.66 µM | > 30 µM | 3.6 µM | – | –
0.93 µM | – | 0.109 µM | – | – | – | – | – | – | – | Cc1cc(Nc2nn(Cc3ccc([N+](=O)[O-])cc3)c(=O)c3ccccc23)n[nH]1 | 1.4 µM | > 30 µM | – | – | –
> 100 µM | > 1000 | 0.067 µM | – | – | – | – | – | – | – | COc1ccc(C(=O)Cn2nc(Nc3cc(C)[nH]n3)c3ccccc3c2=O)cc1 | > 30 µM | > 30 µM | > 30 µM | – | –
15 µM | > 1000 | 0.066 µM | – | – | – | – | – | – | – | Cc1cc(Nc2nn(CC(F)(F)F)c(=O)c3ccccc23)n[nH]1 | 1.8 µM | 4.5 µM | – | – | –
> 100 µM | > 1000 | 0.093 µM | – | – | – | – | – | – | – | Cc1cc(Nc2nn(-c3ccc(Cl)cc3)c(=O)c3ccccc23)n[nH]1 | 0.82 µM | 11.4 µM | 2.2 µM | – | –
17 µM | – | 0.27 µM | – | – | – | – | – | – | – | Cc1cc(Nc2nn(C)c(=O)c3ccccc23)n[nH]1 | 5.2 µM | > 30 µM | > 30 µM | – | –
> 100 µM | > 1000 | 0.72 µM | – | – | – | – | – | – | – | Cc1cc(Nc2nn(CC(=O)c3ccc(C(F)(F)F)cc3)c(=O)c3ccccc23)n[nH]1 | > 30 µM | > 30 µM | > 30 µM | – | –
> 100 µM | – | 0.029 µM | – | – | – | – | – | – | – | COc1ccc(-n2nc(Nc3cc(C)[nH]n3)c3ccccc3c2=O)cc1 | 0.7 µM | 3.6 µM | 3.7 µM | – | –
34 µM | – | 0.056 µM | – | – | – | – | – | – | – | Cc1cc(Nc2nn(Cc3ccc(S(C)(=O)=O)cc3)c(=O)c3ccccc23)n[nH]1 | 1.7 µM | 4.5 µM | 4.5 µM | – | –
> 100 µM | > 1000 | – | 28 µL/min/mg | 1.9 µg/mL (≈ 5.73 µM) | 42 µM | > 50 µM | > 50 µM | 2.4 µL/min/1e6 cells | 7.4 µL/min/mg | Cc1cc(Nc2nn(Cc3ccccc3)c(=O)c3ccccc23)n[nH]1 | 1.5 µM | 12.6 µM | 4.4 µM | – | Active
> 100 µM | > 1000 | 0.024 µM | – | – | – | – | – | – | – | Cc1cccc(-n2nc(Nc3cc(C)[nH]n3)c3ccccc3c2=O)c1 | 2.3 µM | 2.9 µM | 3.2 µM | – | –
– | > 1000 | 1 µM | – | – | – | – | – | – | – | Cc1ccc(-n2nc(Nc3cc[nH]n3)c3ccccc3c2=O)cc1 | – | – | – | – | –
> 100 µM | > 1000 | 0.049 µM | – | – | – | – | – | – | – | Cc1cc(Nc2nn(Cc3cc(F)cc(F)c3)c(=O)c3ccccc23)n[nH]1 | 0.5 µM | 2.6 µM | 2.3 µM | – | –
34 µM | – | 0.115 µM | – | – | – | – | – | – | – | Cc1cc(Nc2nn(CC(C)C)c(=O)c3ccccc23)n[nH]1 | 1.1 µM | 4.2 µM | – | – | –
69 µM | > 1000 | 0.014 µM | – | – | – | – | – | – | – | Cc1cc(Nc2nn(Cc3ccc(F)cc3)c(=O)c3ccccc23)n[nH]1 | 1.4 µM | > 30 µM | 17 µM | – | –
